Calls of active or inactive are those of the source. No cut-off for these calls is given here.
How the values were obtained:
[1] = molecular target: T1, Luciferin 4-monooxygenase (Photinus pyralis, UniProt P08659); assay: Inhibition of Photinus pyralis luciferase by Easy lite assay
Summary of the method: (§1)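 Detection by 2 µL of EasyLite or Kinase-Glo reagent (Kinase-Glo containing P. pennsylvanica luciferase). 1536-well luminescence. 16 two-fold concentrations, duplicate wells, repeated on two or three days.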

[2] = molecular target: T1, Luciferin 4-monooxygenase; assay: Inhibition of Photinus pyralis luciferase
[3] = molecular target: T2, Luciferin 4-monooxygenase (Photuris pensylvanica, UniProt Q27757); assay: (§2) Inhibition of luciferase Photuris pennsylvanica by Promega Kinase-Glo assay; summary of the method: as §1
T2 sequence (Q27757 whole entry): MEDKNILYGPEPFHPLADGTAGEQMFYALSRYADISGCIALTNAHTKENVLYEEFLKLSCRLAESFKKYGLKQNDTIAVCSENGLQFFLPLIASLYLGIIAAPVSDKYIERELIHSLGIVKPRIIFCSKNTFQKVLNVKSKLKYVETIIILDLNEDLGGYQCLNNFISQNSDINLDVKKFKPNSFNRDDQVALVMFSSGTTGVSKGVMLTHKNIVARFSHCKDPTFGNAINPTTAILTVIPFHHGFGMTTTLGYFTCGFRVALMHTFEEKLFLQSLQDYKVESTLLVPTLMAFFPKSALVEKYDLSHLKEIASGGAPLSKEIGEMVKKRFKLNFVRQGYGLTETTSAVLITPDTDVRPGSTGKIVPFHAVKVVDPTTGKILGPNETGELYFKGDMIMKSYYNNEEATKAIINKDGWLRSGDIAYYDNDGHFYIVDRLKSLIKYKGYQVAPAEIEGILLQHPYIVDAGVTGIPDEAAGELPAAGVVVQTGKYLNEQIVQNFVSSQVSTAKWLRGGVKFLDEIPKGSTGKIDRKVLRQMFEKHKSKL

[4] = molecular target: T1, Luciferin 4-monooxygenase; assay: (§3) Inhibition of Photinus pyralis luciferase by BrightGlo reporter gene assay
Summary of the method: (§4)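 5 nM purified P. pyralis luciferase in SteadyGlo or BrightGlo reporter-gene reagent; no extra ATP or D-luciferin added. 1536-well luminescence. Curves from 16 two-fold concentrations in duplicate, repeated on two or three separate days.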

[5] = molecular target: T1, Luciferin 4-monooxygenase; assay: Inhibition of Photinus pyralis luciferase by PK-Light assay
[6] = molecular target: T1, Luciferin 4-monooxygenase; assay: (§5) Inhibition of Photinus pyralis luciferase by Steady-Glo reporter gene assay; summary of the method: as §4
[7] = molecular target: T3, Luciferin 4-monooxygenase (Photuris pensylvanica) (UniProt Q27757); assay: as §2; summary of the method: as §1
T3 sequence (whole entry): T2 sequence (Q27757 whole entry)

[8] = molecular target: Luciferin 4-monooxygenase (Photinus pyralis) (UniProt P08659); assay: as §3; summary of the method: as §4
[9] = molecular target: Luciferin 4-monooxygenase (Photinus pyralis) (UniProt P08659); assay: as §5; summary of the method: as §4
[10] = Inhibition of Renilla reniformis luciferase
[11] = molecular target: T3, Luciferin 4-monooxygenase (Photuris pensylvanica); assay: Inhibition of Photuris pennsylvanica luciferase at 57 uM by Promega Kinase-Glo assay
[12] = molecular target: Luciferin 4-monooxygenase (Photinus pyralis) (UniProt P08659); assay: Inhibition of Photinus pyralis luciferase at 0.04 uM

T1 sequence (P08659 whole entry): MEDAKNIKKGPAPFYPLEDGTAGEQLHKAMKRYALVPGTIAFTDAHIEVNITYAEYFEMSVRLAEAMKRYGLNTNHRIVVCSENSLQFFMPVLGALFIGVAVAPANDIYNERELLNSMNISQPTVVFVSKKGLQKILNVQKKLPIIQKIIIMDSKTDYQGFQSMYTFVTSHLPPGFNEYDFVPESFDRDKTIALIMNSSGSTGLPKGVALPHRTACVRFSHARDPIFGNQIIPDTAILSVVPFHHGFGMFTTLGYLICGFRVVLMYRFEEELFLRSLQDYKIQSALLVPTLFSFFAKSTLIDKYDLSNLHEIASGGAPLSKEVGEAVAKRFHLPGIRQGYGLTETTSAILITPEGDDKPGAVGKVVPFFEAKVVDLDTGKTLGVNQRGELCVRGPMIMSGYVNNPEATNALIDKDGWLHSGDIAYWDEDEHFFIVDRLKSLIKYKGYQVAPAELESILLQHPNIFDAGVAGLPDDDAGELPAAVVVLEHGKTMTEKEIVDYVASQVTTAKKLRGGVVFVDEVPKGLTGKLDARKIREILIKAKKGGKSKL
Luciferin 4-monooxygenase (Photinus pyralis), sequence (P08659 whole entry): as above

Structure (SMILES): Cc1ccc2nc(NC(=O)c3cccs3)sc2c1
- IC50 [1]: 1700 nM
- IC50 [2]: 500 nM
- IC50 [3]: > 50000 nM
- IC50 [4]: 6700 nM
- IC50 [5]: 1400 nM
- IC50 [6]: 6900 nM

Structure (SMILES): Clc1cccc(/C=N\C=N\c2cccc(Cl)c2)c1
- IC50 [1]: 11400 nM
- IC50 [2]: 4500 nM
- Activity [7]: inactive
- Activity [8]: inactive
- IC50 [5]: 7800 nM
- Activity [9]: inactive
- IC50 [10]: > 50000 nM

Structure (SMILES): CCOc1ccc2nc(NC(=O)c3ccoc3C)sc2c1
- IC50 [1]: 5700 nM
- IC50 [2]: 650 nM
- IC50 [3]: 3800 nM
- IC50 [4]: 4000 nM
- IC50 [5]: 4200 nM
- IC50 [6]: 3600 nM

Structure (SMILES): CN(C)c1ccc(/C=C2\C(=O)Nc3ccccc32)cc1
- Activity [7]: inactive
- IC50 [10]: 19000 nM

Structure (SMILES): Cc1ccc(C(=O)Nc2nc3ccc(S(C)(=O)=O)cc3s2)s1
- IC50 [1]: 3200 nM
- IC50 [2]: 1100 nM
- Activity [7]: inactive
- IC50 [4]: 13300 nM
- Activity [11]: inactive
- IC50 [5]: 5400 nM
- IC50 [6]: 10000 nM

Structure (SMILES): c1ccc(-c2noc(-c3ccc4ccccc4c3)n2)nc1
- IC50 [1]: 220 nM
- IC50 [2]: 100 nM
- IC50 [3]: 11300 nM
- IC50 [4]: 200 nM
- IC50 [5]: 220 nM
- IC50 [6]: 200 nM
- IC50 [10]: 25000 nM

Structure (SMILES): CN(C)c1ccc(N/C=C\C(=O)c2ccccc2)cc1
- IC50 [1]: 400 nM
- IC50 [2]: 210 nM
- IC50 [3]: 3200 nM
- IC50 [4]: 700 nM
- IC50 [5]: 600 nM
- IC50 [6]: 600 nM
- IC50 [10]: 11000 nM

Structure (SMILES): Cc1ccc(-c2nc(-c3ccccc3)no2)c(Cl)c1
- IC50 [1]: 400 nM
- IC50 [2]: 150 nM
- IC50 [3]: 10500 nM
- IC50 [4]: 300 nM
- IC50 [5]: 500 nM
- IC50 [6]: 160 nM

Structure (SMILES): COc1ccc(C(=O)NC(=O)Nc2cc(C)ccn2)cc1
- IC50 [1]: 370 nM
- IC50 [2]: 410 nM
- IC50 [3]: 6900 nM
- IC50 [4]: 1000 nM
- IC50 [5]: 980 nM
- IC50 [6]: 1200 nM

Structure (SMILES): CN1CCN(C(=O)COc2ccc(-c3nc4ccccc4s3)cc2)CC1
- IC50 [1]: 400 nM
- IC50 [2]: 300 nM
- Activity [7]: inactive
- IC50 [4]: 6500 nM
- IC50 [5]: 900 nM
- IC50 [6]: 1000 nM

Structure (SMILES): Cc1ccc(-c2nc(-c3ccccn3)no2)cc1Cl
- IC50 [1]: 800 nM
- IC50 [2]: 220 nM
- IC50 [3]: 22000 nM
- IC50 [4]: 1400 nM
- IC50 [5]: 2100 nM
- IC50 [6]: 1600 nM

Structure (SMILES): Clc1ccc(-c2nc(-c3ccccn3)no2)cc1Cl
- IC50 [1]: 1900 nM
- IC50 [2]: 840 nM
- IC50 [3]: 19000 nM
- IC50 [4]: 3900 nM
- IC50 [5]: 4100 nM
- IC50 [6]: 3300 nM

Structure (SMILES): COc1ccc(C(=O)Nc2ccc(C)cn2)c(OC)c1
- IC50 [1]: 280 nM
- IC50 [2]: 80 nM
- IC50 [3]: 14200 nM
- IC50 [4]: 200 nM
- IC50 [5]: 250 nM
- IC50 [6]: 500 nM

Structure (SMILES): O=C(/C=C\Nc1ccccn1)c1ccc(Cl)cc1
- IC50 [1]: 4700 nM
- IC50 [2]: 2000 nM
- Activity [7]: inactive
- IC50 [4]: 1200 nM
- IC50 [5]: 4100 nM
- IC50 [6]: 500 nM

Structure (SMILES): O=c1c2ccccc2cnn1-c1nc2ccccc2s1
- IC50 [1]: 150 nM
- IC50 [2]: 300 nM
- IC50 [3]: 5100 nM
- IC50 [4]: 700 nM
- IC50 [5]: 200 nM
- IC50 [6]: 600 nM

Structure (SMILES): CCOc1ccc(-c2cc(C(=O)N3CCC4(CC3)OCCO4)c3ccccc3n2)cc1
- IC50 [1]: 1000 nM
- IC50 [2]: 700 nM
- IC50 [3]: > 50000 nM
- Activity [8]: inactive
- IC50 [5]: 1400 nM
- Activity [9]: inactive
- IC50 [10]: 11000 nM

Structure (SMILES): Cc1cccc(/C=C/c2ccccc2)n1
- IC50 [1]: 11000 nM
- IC50 [2]: 4300 nM
- IC50 [3]: > 50000 nM
- IC50 [4]: 24000 nM
- IC50 [5]: 17000 nM
- IC50 [6]: > 100000 nM

Structure (SMILES): CCN(CC)c1ccc2cc(-c3nc4ccccc4[nH]3)c(=O)oc2c1
- IC50 [1]: 14000 nM
- IC50 [2]: 240 nM
- IC50 [3]: 16000 nM
- IC50 [4]: 400 nM
- IC50 [5]: 380 nM
- IC50 [6]: 120 nM
- IC50 [10]: 5300 nM
- inhibition [12]: 100%

Structure (SMILES): CC(C)(C)C(=O)Nc1ccc(NC(=O)c2cccc(O)c2)nc1
- IC50 [1]: 800 nM
- IC50 [2]: 700 nM
- IC50 [3]: > 30000 nM
- IC50 [4]: 7200 nM
- IC50 [5]: 5000 nM
- IC50 [6]: 800 nM

Structure (SMILES): Clc1cccc(-c2nc(-c3ccccn3)no2)c1
- IC50 [1]: 700 nM
- IC50 [2]: 500 nM
- IC50 [3]: 7400 nM
- IC50 [4]: 1200 nM
- IC50 [5]: 2100 nM
- IC50 [6]: 1500 nM
- IC50 [10]: > 50000 nM

Structure (SMILES): O=c1cc(-c2ccccc2O)oc2ccc3ccccc3c12
- IC50 [1]: 200 nM
- IC50 [2]: 50 nM
- IC50 [3]: 14000 nM
- IC50 [4]: 90 nM
- IC50 [5]: 700 nM
- IC50 [6]: 60 nM
